# Test results taken from article PMC7962621 (Cell, 2019).
# Experiments:
# [1] = system: CD4 T cells from DQ8+ T1D subjects; test: CFSE proliferation assay with immobilized peptide/DQ8 complexes, T1D subjects; format: cell-based, human; details: peptide-loaded DQ8 immobilized (10 μM), 7 days, CFSElow CD4 T cells; n = 3
# In short: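 Freshly isolated PBMCs were washed in warm PBS and labelled with 1 μM CFSE for 1–2 min at 37 °C, then quenched with chilled medium. Thrombin-cleaved, CLIP-free DQ8 monomers (0.5 μM) were loaded with peptide (100 μM) for 72 h at 37 °C in pH 5.5 citrate phosphate buffer, then immobilized in wells. Unstimulated cells served as negative control and anti-CD3/CD28 as positive control.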
# [2] = relative to native insulin; ref Wang et al., 2018; cited from earlier work
# DQ8 = details: two registers placing nonacidic residues at P1 and P9; background statement; cited from earlier work
Substance,Stimulation of CD4 T cells from DQ8+ T1D subjects [1],Fold potency vs native insulin B:9–23 [2],Binding of insulin B:9–23 peptide to DQ8 (DQ8)
CARQRFWSGPLFDYW [h-Id],no significant responses,–,–
SHLVEALYLVCGEEG [mimotope],–,100 fold,–
SHLVEELYLVAGEEG [superagonist],–,"about 1,000 fold",–
native insulin: insulin B:9–23 peptide SHLVEALYLVCGERG,no significant responses,–,binds poorly to DQ8
